# Results from ChEMBL document CHEMBL5724801, “EUbOPEN Chemogenomics Library - Multiplex” (2024).
# Where “and” joins values, the source holds several entries; their conditions need not be identical. Equal entries are not always repeated.
# System: U2OS
# Assay: Multiplex assay against U2OS
# Format: toxicity, cell-based
# Details: human
# Summary of the method: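 Phenotypes for tubulin, mitochondrial mass and membrane permeability are expressed as per cents of healthy-nucleus cells. Cells were stained live at seeding with Hoechst33342, BioTracker Green Microtubule Cytoskeleton Dye, MitoTracker Red and Annexin V Alexa Fluor 680, then imaged after compound addition on a CQ1 microscope at 37°C and 5% CO2. Machine-learning gating in CellPathfinder separated Hoechst high-intensity objects from normal cells, divided normal cells by nuclear state (healthy, pyknosed, fragmented) and divided pyknosed cells into mitotic or apoptotic.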
# [1] = 12 h, 1 µM, compound concentration 1 uM
# [2] = 12 h, 10 µM, compound concentration 10 uM
# [3] = 24 h, 1 µM, compound concentration 1 uM
# [4] = 24 h, 10 µM, compound concentration 10 uM
# [5] = 48 h, 1 µM, compound concentration 1 uM
# [6] = 48 h, 10 µM, compound concentration 10 uM
smiles,measurement,setting,value
CSc1nc(NC2CCCC2)c([N+](=O)[O-])c(NC2CCCC2)n1 [GS-39783],Population Apoptotic (%),[1],82% and 80%
same,Population Fragmented Nuclei (%),[1],25% and 18%
same,Population Healthy Nuclei (%),[1],66% and 76%
same,Population Hoechst High Intensity Objects (%),[1],2% and 3%
same,Population Membrane Permeable-Phenotype (%),[1],4%
same,Population Mitochondria Different-Phenotype (%),[1],3% and 0%
same,Population Mitotic Cells (%),[1],17% and 20%
same,Population Normal (%),[1],97% and 96%
same,Population Pyknosed Nuclei (%),[1],8% and 5%
same,Population Tubulin-Different-Phenotype (%),[1],1%
same,Total Cell Count,[1],209 and 96
same,Population Apoptotic (%),[2],88% and 100%
same,Population Fragmented Nuclei (%),[2],30% and 19%
same,Population Healthy Nuclei (%),[2],63% and 75%
same,Population Hoechst High Intensity Objects (%),[2],3% and 1%
same,Population Membrane Permeable-Phenotype (%),[2],9%
same,Population Mitochondria Different-Phenotype (%),[2],5% and 0%
same,Population Mitotic Cells (%),[2],11% and 0%
same,Population Normal (%),[2],96% and 98%
same,Population Pyknosed Nuclei (%),[2],5% and 4%
same,Population Tubulin-Different-Phenotype (%),[2],4% and 6%
same,Total Cell Count,[2],322 and 145
same,Population Apoptotic (%),[3],87% and 84%
same,Population Fragmented Nuclei (%),[3],22% and 20%
same,Population Healthy Nuclei (%),[3],64% and 68%
same,Population Hoechst High Intensity Objects (%),[3],2% and 1%
same,Population Membrane Permeable-Phenotype (%),[3],2% and 1%
same,Population Mitochondria Different-Phenotype (%),[3],1%
same,Population Mitotic Cells (%),[3],12% and 15%
same,Population Normal (%),[3],97% and 98%
same,Population Pyknosed Nuclei (%),[3],12% and 11%
same,Population Tubulin-Different-Phenotype (%),[3],1% and 0%
same,Total Cell Count,[3],269 and 119
same,Population Apoptotic (%),[4],85% and 88%
same,Population Fragmented Nuclei (%),[4],26% and 18%
same,Population Healthy Nuclei (%),[4],66% and 75%
same,Population Hoechst High Intensity Objects (%),[4],2% and 3%
same,Population Membrane Permeable-Phenotype (%),[4],6% and 9%
same,Population Mitochondria Different-Phenotype (%),[4],6% and 2%
same,Population Mitotic Cells (%),[4],14% and 11%
same,Population Normal (%),[4],97% and 96%
same,Population Pyknosed Nuclei (%),[4],6% and 5%
same,Population Tubulin-Different-Phenotype (%),[4],4% and 5%
same,Total Cell Count,[4],341 and 164
same,Population Apoptotic (%),[5],88% and 92%
same,Population Fragmented Nuclei (%),[5],18% and 21%
same,Population Healthy Nuclei (%),[5],70% and 71%
same,Population Hoechst High Intensity Objects (%),[5],1% and 0%
same,Population Membrane Permeable-Phenotype (%),[5],3%
same,Population Mitochondria Different-Phenotype (%),[5],1%
same,Population Mitotic Cells (%),[5],11% and 7%
same,Population Normal (%),[5],98% and 100%
same,Population Pyknosed Nuclei (%),[5],11% and 7%
same,Population Tubulin-Different-Phenotype (%),[5],1% and 3%
same,Total Cell Count,[5],382 and 185
same,Population Apoptotic (%),[6],89% and 85%
same,Population Fragmented Nuclei (%),[6],23% and 12%
same,Population Healthy Nuclei (%),[6],67% and 81%
same,Population Hoechst High Intensity Objects (%),[6],2% and 0%
same,Population Membrane Permeable-Phenotype (%),[6],5% and 4%
same,Population Mitochondria Different-Phenotype (%),[6],1% and 3%
same,Population Mitotic Cells (%),[6],10% and 14%
same,Population Normal (%),[6],97% and 99%
same,Population Pyknosed Nuclei (%),[6],8% and 6%
same,Population Tubulin-Different-Phenotype (%),[6],2% and 3%
same,Total Cell Count,[6],462 and 231
CC[C@H](Nc1ncnc2[nH]cnc12)c1nc2cccc(F)c2c(=O)n1-c1ccccc1 [IDELALISIB],Population Apoptotic (%),[1],50% and 55%
same,Population Fragmented Nuclei (%),[1],1.02% and 4.85%
same,Population Healthy Nuclei (%),[1],88.24% and 85.44%
same,Population Hoechst High Intensity Objects (%),[1],0%
same,Population Membrane Permeable-Phenotype (%),[1],1.45% and 1.7%
same,Population Mitochondria Different-Phenotype (%),[1],0.29% and 7.39%
same,Population Mitotic Cells (%),[1],50% and 45%
same,Population Normal (%),[1],100%
same,Population Pyknosed Nuclei (%),[1],10.74% and 9.71%
same,Population Tubulin-Different-Phenotype (%),[1],3.19% and 1.14%
same,Total Cell Count,[1],391 and 206
same,Population Apoptotic (%),[2],33.33% and 37.5%
same,Population Fragmented Nuclei (%),[2],1.17% and 2.76%
same,Population Healthy Nuclei (%),[2],86.55% and 75.17%
same,Population Hoechst High Intensity Objects (%),[2],0%
same,Population Membrane Permeable-Phenotype (%),[2],10.47% and 14.68%
same,Population Mitotic Cells (%),[2],66.67% and 62.5%
same,Population Normal (%),[2],100%
same,Population Pyknosed Nuclei (%),[2],12.28% and 22.07%
same,Total Cell Count,[2],342 and 145
same,Population Apoptotic (%),[3],46.94% and 30.77%
same,Population Fragmented Nuclei (%),[3],1.87% and 2.83%
same,Population Healthy Nuclei (%),[3],88.97% and 86.64%
same,Population Hoechst High Intensity Objects (%),[3],0% and 0.4%
same,Population Membrane Permeable-Phenotype (%),[3],0.84% and 2.34%
same,Population Mitochondria Different-Phenotype (%),[3],0.21% and 5.14%
same,Population Mitotic Cells (%),[3],53.06% and 69.23%
same,Population Normal (%),[3],100% and 99.6%
same,Population Pyknosed Nuclei (%),[3],9.16% and 10.53%
same,Population Tubulin-Different-Phenotype (%),[3],1.68% and 0.47%
same,Total Cell Count,[3],535 and 248
same,Population Apoptotic (%),[4],44.64% and 41.38%
same,Population Fragmented Nuclei (%),[4],2.79% and 2.6%
same,Population Healthy Nuclei (%),[4],84.19% and 78.57%
same,Population Hoechst High Intensity Objects (%),[4],0%
same,Population Membrane Permeable-Phenotype (%),[4],7.73% and 14.88%
same,Population Mitotic Cells (%),[4],55.36% and 58.62%
same,Population Normal (%),[4],100%
same,Population Pyknosed Nuclei (%),[4],13.02% and 18.83%
same,Population Tubulin-Different-Phenotype (%),[4],12.15% and 4.13%
same,Total Cell Count,[4],430 and 154
same,Population Apoptotic (%),[5],46.67% and 39.53%
same,Population Fragmented Nuclei (%),[5],2.53% and 4.9%
same,Population Healthy Nuclei (%),[5],87.97% and 84.56%
same,Population Hoechst High Intensity Objects (%),[5],0%
same,Population Membrane Permeable-Phenotype (%),[5],0.84% and 3.48%
same,Population Mitochondria Different-Phenotype (%),[5],0.12% and 3.48%
same,Population Mitotic Cells (%),[5],53.33% and 60.47%
same,Population Normal (%),[5],100%
same,Population Pyknosed Nuclei (%),[5],9.49% and 10.54%
same,Population Tubulin-Different-Phenotype (%),[5],1.08% and 1.16%
same,Total Cell Count,[5],948 and 408
same,Population Apoptotic (%),[6],55.68% and 62.86%
same,Population Fragmented Nuclei (%),[6],2.47% and 5.05%
same,Population Healthy Nuclei (%),[6],84.72% and 78.9%
same,Population Hoechst High Intensity Objects (%),[6],0%
same,Population Membrane Permeable-Phenotype (%),[6],3.78% and 8.72%
same,Population Mitotic Cells (%),[6],44.32% and 37.14%
same,Population Normal (%),[6],100%
same,Population Pyknosed Nuclei (%),[6],12.81% and 16.06%
same,Population Tubulin-Different-Phenotype (%),[6],5.33% and 5.23%
C=C(C)[C@H]1CN[C@H](C(=O)O)[C@H]1CC(=O)O [KAINIC ACID],Population Apoptotic (%),[1],30.91% and 58.82%
same,Population Fragmented Nuclei (%),[1],1.23% and 1.12%
same,Population Healthy Nuclei (%),[1],87.5% and 89.39%
same,Population Hoechst High Intensity Objects (%),[1],0%
same,Population Membrane Permeable-Phenotype (%),[1],1.41% and 1.88%
same,Population Mitochondria Different-Phenotype (%),[1],0.23% and 4.38%
same,Population Mitotic Cells (%),[1],69.09% and 41.18%
same,Population Normal (%),[1],100%
same,Population Pyknosed Nuclei (%),[1],11.27% and 9.5%
same,Population Tubulin-Different-Phenotype (%),[1],0.7% and 0.62%
same,Total Cell Count,[1],488 and 179
same,Population Apoptotic (%),[2],57.14% and 30.77%
same,Population Fragmented Nuclei (%),[2],0.95% and 4.3%
same,Population Healthy Nuclei (%),[2],89.13% and 81.72%
same,Population Hoechst High Intensity Objects (%),[2],0%
same,Population Membrane Permeable-Phenotype (%),[2],0.27% and 3.29%
same,Population Mitochondria Different-Phenotype (%),[2],0.27% and 4.61%
same,Population Mitotic Cells (%),[2],42.86% and 69.23%
same,Population Normal (%),[2],100%
same,Population Pyknosed Nuclei (%),[2],9.93% and 13.98%
same,Population Tubulin-Different-Phenotype (%),[2],0.53% and 0%
same,Total Cell Count,[2],423 and 186
same,Population Apoptotic (%),[3],37.88% and 41.38%
same,Population Fragmented Nuclei (%),[3],1.93% and 1.32%
same,Population Healthy Nuclei (%),[3],88.3% and 85.96%
same,Population Hoechst High Intensity Objects (%),[3],0%
same,Population Membrane Permeable-Phenotype (%),[3],0.84% and 3.06%
same,Population Mitochondria Different-Phenotype (%),[3],0.17% and 5.61%
same,Population Mitotic Cells (%),[3],62.12% and 58.62%
same,Population Normal (%),[3],100%
same,Population Pyknosed Nuclei (%),[3],9.78% and 12.72%
same,Population Tubulin-Different-Phenotype (%),[3],0.5% and 0.51%
same,Total Cell Count,[3],675 and 228
same,Population Apoptotic (%),[4],43.86% and 44.44%
same,Population Fragmented Nuclei (%),[4],0.5% and 1.63%
same,Population Healthy Nuclei (%),[4],90.02% and 91.02%
same,Population Hoechst High Intensity Objects (%),[4],0%
same,Population Membrane Permeable-Phenotype (%),[4],0.37% and 1.79%
same,Population Mitochondria Different-Phenotype (%),[4],0% and 2.69%
same,Population Mitotic Cells (%),[4],56.14% and 55.56%
same,Population Normal (%),[4],100%
same,Population Pyknosed Nuclei (%),[4],9.48% and 7.35%
same,Population Tubulin-Different-Phenotype (%),[4],0.92% and 0.9%
same,Total Cell Count,[4],601 and 245
same,Population Apoptotic (%),[5],36.05% and 33.33%
same,Population Fragmented Nuclei (%),[5],2.72% and 1.63%
same,Population Healthy Nuclei (%),[5],90.38% and 86.14%
same,Population Hoechst High Intensity Objects (%),[5],0%
same,Population Membrane Permeable-Phenotype (%),[5],0.98% and 1.89%
same,Population Mitochondria Different-Phenotype (%),[5],0.44% and 1.89%
same,Population Mitotic Cells (%),[5],63.95% and 66.67%
same,Population Normal (%),[5],100%
same,Population Pyknosed Nuclei (%),[5],6.89% and 12.23%
same,Population Tubulin-Different-Phenotype (%),[5],0.62% and 0.95%
same,Population Apoptotic (%),[6],44.57% and 57.89%
same,Population Fragmented Nuclei (%),[6],3.7% and 0.47%
same,Population Healthy Nuclei (%),[6],88.18% and 90.59%
same,Population Hoechst High Intensity Objects (%),[6],0%
same,Population Membrane Permeable-Phenotype (%),[6],0.8% and 2.08%
same,Population Mitochondria Different-Phenotype (%),[6],0.2% and 2.08%
same,Population Mitotic Cells (%),[6],55.43% and 42.11%
same,Population Normal (%),[6],100%
same,Population Pyknosed Nuclei (%),[6],8.11% and 8.94%
same,Population Tubulin-Different-Phenotype (%),[6],0.7% and 1.3%
same,Total Cell Count,[6],1134 and 425
